Assay outcomes deposited in PubChem BioAssay by several laboratories.
ABHD5 PLIN5 PPI: blocks binding of human ABHD5 to perilipin-5; Q00G26+Q8WTS1; Split G. princeps luciferase complementation, luminescence, 4 h; inhibition, % at 4 µM; 0.78% of 360,000 active;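 active means inhibition above the mean inhibition across every tested compound plus 3 SD, cut at about 22% in these data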
Target sequence (Q00G26 whole entry, looked up): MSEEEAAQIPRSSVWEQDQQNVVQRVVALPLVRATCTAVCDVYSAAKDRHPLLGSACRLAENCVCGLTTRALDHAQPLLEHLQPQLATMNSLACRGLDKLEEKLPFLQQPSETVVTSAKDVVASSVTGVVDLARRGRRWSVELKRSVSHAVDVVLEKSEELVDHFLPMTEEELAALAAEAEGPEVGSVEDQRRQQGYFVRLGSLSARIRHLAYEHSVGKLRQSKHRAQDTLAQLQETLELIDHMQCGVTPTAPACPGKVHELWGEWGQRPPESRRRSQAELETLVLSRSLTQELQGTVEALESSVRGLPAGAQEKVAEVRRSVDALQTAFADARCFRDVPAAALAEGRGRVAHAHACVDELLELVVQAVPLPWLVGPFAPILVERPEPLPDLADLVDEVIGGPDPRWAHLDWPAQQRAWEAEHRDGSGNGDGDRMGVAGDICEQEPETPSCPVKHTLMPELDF
Target sequence (Q8WTS1 whole entry, looked up): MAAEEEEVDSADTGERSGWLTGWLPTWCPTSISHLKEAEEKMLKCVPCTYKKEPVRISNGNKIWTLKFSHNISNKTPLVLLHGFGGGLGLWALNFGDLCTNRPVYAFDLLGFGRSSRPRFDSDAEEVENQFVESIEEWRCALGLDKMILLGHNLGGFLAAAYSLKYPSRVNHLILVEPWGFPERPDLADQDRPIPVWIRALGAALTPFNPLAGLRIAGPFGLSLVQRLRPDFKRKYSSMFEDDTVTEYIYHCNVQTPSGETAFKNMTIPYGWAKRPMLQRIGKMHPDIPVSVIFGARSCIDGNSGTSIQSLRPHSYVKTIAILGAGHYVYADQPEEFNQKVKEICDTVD
UPR CHOP act: activators of apoptotic arm of unfolded protein response (CHOP). CHO-CHOP luciferase reporter, UPR activation, luminescence; percent of tunicamycin response over DMSO baseline. activation, % at 10 µM. 0.34% of 330,000 active;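 active means at 10 µM dose, activation of 40% or more, normalized to positive control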
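Dosing – one dose, 10 µM in 0.5% DMSO · System – CHO-CHOP cells, stable luciferase reporter of PERK-eIF2a-CHOP signalling · Input – 500 cells/well · Control set – tunicamycin 10 µg/mL final as positive, DMSO-only wells as negative · Timing – 6 h compound treatment, 37 °C · Measure – % activation vs tunicamycin · Technique – luminescence read with Steady-Glo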
XBP1 UPR activ: adaptive UPR (XBP1) activation; CHO-XBP1 luciferase reporter, IRE1-XBP1 UPR activation, luminescence; percent of tunicamycin response, DMSO as zero; activation, % at 20 µM; 0.33% of 330,000 active; AID 463104;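 active means versus positive control, 20 µM dose yields 30% or more activation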
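Signal: luciferase luminescence; Assay system: CHO-XBP1 luciferase reporter cells; Amount: one thousand reporter cells per well; Dosing: 20 µM single concentration, DMSO 1%; Benchmarks: high control tunicamycin 10 µg/mL final, low control DMSO vehicle only; Schedule: 6 h compound exposure at 37 °C, 5% CO2; Evaluation: percent activation relative to tunicamycin reference.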
Mdm2-MdmX inh: inhibitors of human Mdm2/MdmX interaction. inhibition, % at 8 µM. O15151+Q00987. 3% of 330,000 active. SaOS-2 split-luciferase Mdm2/MdmX complementation, luminescence;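 active means inhibition of at least 50% at 8 µM in the primary screen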
Granule exo inh: blocks lytic granule exocytosis; TALL-104 LAMP-1 surface exposure, flow cytometry; cells stimulated with thapsigargin and PMA; inhibition, % at 10 µM; 0.66% of 360,000 active;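 active means inhibition above about 55%, limit read from the data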
Mdm2-MdmX conf: confirmation of human Mdm2/MdmX interaction inhibitors; shares compounds with Mdm2-MdmX inh; Mdm2-MdmX binding, luminescent assay; inhibition, % at 8 µM; 55% of 10,000 active; AID 489028; in the data active means inhibition above about 40%
FLuc counter: counter-screen for Mdm2/MdmX inhibitors: full-length luciferase; shares compounds with Mdm2-MdmX inh; SaOS-2 full-length luciferase counterscreen, luminescence; inhibition, % at 8 µM; 77% of 6,200 active; AID 504607;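 active means mean inhibition at 8 µM reaching about 37%, which flags the compound as non-specific, limit read from the data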;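 further: p53-null SaOS-2 cells with luciferase driven by a doxycycline-inducible promoter; compound on cells about two nights before reading with doxycycline added after day one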
Each line names hits and unclear results; the compound was inactive in the other large screens (follow-up assays come after a bar, where shown). This is a sample that favours compounds with a hit; in the whole collection about 4% have one here.

Cc1ccn2c(=O)c(C(=O)NC3CCCCC3C)c(O)nc2c1 (stereo not given)	Mdm2-MdmX inh 67 | Mdm2-MdmX conf 67 | FLuc counter 68
Oc1ccc(C(=S)N2CCCCCC2)cc1	none
COc1cc2c(cc1NC(=O)COCC(=O)O)oc1ccccc12	none
COC(=O)C1=C(C)N(Cc2ccccc2)C(=NCc2cc(OC)c(OC)c(OC)c2)N[C@H]1c1ccc(Br)cc1	Mdm2-MdmX inh 68.7 | Mdm2-MdmX conf inactive
Cn1c(=O)c(C(=O)Nc2ccccn2)c(O)c2ccccc21	Mdm2-MdmX inh 67 | Mdm2-MdmX conf 60 | FLuc counter inactive
CSc1ncc(Cl)c(C(=O)Nc2nnc(SC)s2)n1	none
O=C(Nc1ccc2c(c1)OCCO2)c1cc(-c2ccccn2)nc2ccc(Br)cc12	Mdm2-MdmX inh 74.0 | Mdm2-MdmX conf 40.7 | FLuc counter 72.3
O=C(Nc1cccc(S(=O)(=O)N2CCCCC2)c1)Nc1ccc(Cl)cc1Cl	Mdm2-MdmX inh 88.5 | Mdm2-MdmX conf inactive
O=C(/C=C/c1cccc([N+](=O)[O-])c1)N1CCN(c2ccccn2)CC1	none
C/C=C(/C)C(=O)OC1CC(C)(C)C[C@H]2C3=CC[C@@H]4[C@@]5(C)CCC(O[C@@H]6O[C@@H](C(=O)O)[C@@H](O)C(O[C@@H]7OC[C@H](O)[C@@H](O)[C@@H]7O[C@@H]7OC(CO)C(O)[C@@H](O)[C@@H]7O)C6O[C@@H]6OC(CO)C(O)C(O)C6O)[C@@](C)(CO)[C@@H]5CC[C@]4(C)[C@]3(C)CC(O)[C@@]12CO (stereo not given in full)	Mdm2-MdmX inh 94 | Mdm2-MdmX conf 48 | FLuc counter inactive
CC(=O)NCCC(=O)Nc1cc(S(=O)(=O)N2CCCCC2)ccc1N1CCCCC1	none
COc1ccc(/C=N/NC(=O)c2csc(-n3nc(C)cc3C(F)(F)F)n2)cc1	Mdm2-MdmX inh 50 | Mdm2-MdmX conf 48 | FLuc counter 70
CCOc1ccc(N2C(=O)CC(SCCN)C2=O)cc1 (stereo not given)	none
Cc1noc(C)c1COc1cccc(C(=O)OCC(=O)N2CC(=O)Nc3ccccc32)c1	Mdm2-MdmX inh 50 | Mdm2-MdmX conf 67 | FLuc counter 59
COc1ccccc1CNC(=O)COC(=O)CSc1ccc(F)cc1	none
Cc1cccc(COCC(Cc2ccccc2)N2CCN(C(=O)c3ccc(C(F)(F)F)cc3)CCC2=O)c1 (stereo not given)	Mdm2-MdmX inh 57.4 | Mdm2-MdmX conf inactive
COc1ccccc1N=C1SC(C(=O)Nc2cccc(Cl)c2Cl)C(N)=C1C(N)=O (stereo not given)	Mdm2-MdmX inh 56 | Mdm2-MdmX conf 52 | FLuc counter 67
Cc1cc(C)cc(CC(=O)N2CCC2(C)C(=O)NS(=O)(=O)c2ccc(C(C)(C)C)cc2)c1 (stereo not given)	none (no result: UPR CHOP act, XBP1 UPR activ, Mdm2-MdmX inh)
O=C1c2ccccc2-c2onc3ccc(NCc4ccco4)c1c23	ABHD5 PLIN5 PPI 22, Mdm2-MdmX inh 58, Granule exo inh 56 | Mdm2-MdmX conf inactive
COc1cccc(CNCCO)c1OCc1ccc(Cl)cc1	none
Cc1cccc(C(=O)OCC(=O)NCc2cccs2)c1	none
CCc1ccc(/C=N/NC(=O)c2cc(-c3ccncc3)nc3ccccc23)s1	Mdm2-MdmX inh 52 | Mdm2-MdmX conf 62 | FLuc counter 80
COc1cccc(CN2CCN(Cc3[nH]c4ccccc4c3C)CC2CCO)c1 (stereo not given)	none
Cc1ccc(CCNC(=O)C2CCC(=O)N(CC3CCCCC3)C2)cc1 (stereo not given)	none
CCCCCCCCCCCCCCCC[N+](C)(C)CCN(Cc1ccc(OC)cc1)c1ncccn1	Mdm2-MdmX inh 100.4 | Mdm2-MdmX conf 95.8 | FLuc counter inactive
CCOc1ccc(-c2nc(C#N)c(NCC(C)C)o2)cc1	none
COc1cc2c(cc1OC)C(c1cccs1)N(C(=O)c1cccnc1)CC2 (stereo not given)	Mdm2-MdmX inh 56.2 | Mdm2-MdmX conf 58.4 | FLuc counter 73.3
C=CC(=O)N=c1sc2ccccc2n1-c1ccccc1	Mdm2-MdmX inh 82.3 | Mdm2-MdmX conf 80.3 | FLuc counter 37.1
OCCNc1nc(Nc2ccccc2)nc2ccccc12	none
Cc1noc(C)c1S(=O)(=O)N(CC(=O)NC1CCCC1)c1ccc(C(C)C)cc1	none
Cc1cc(C(F)(F)F)n(-c2nc(C(=O)NN)cs2)n1	none
COc1ccc2cc(CN(CC3CCCO3)C(=S)Nc3ccccc3)c(=O)[nH]c2c1 (stereo not given)	Mdm2-MdmX inh 52 | Mdm2-MdmX conf 51 | FLuc counter 57
O=C(N/N=C/c1ccc(F)cc1)c1cc(-c2ccccn2)nc2ccccc12	none
Cc1ccc(C)c(C(=O)NCCN(C)C)c1	none
Cc1ccc(C(=O)NC2CCc3ccccc3C2=O)cc1 (stereo not given)	none
N#C/C(=C\Nc1ccc(Cl)cn1)S(=O)(=O)c1ccccn1	none
COc1ccc(-c2oc3ccc(N4CCOCC4)cc3c2C#CC2(O)CCCCC2)cc1	Mdm2-MdmX inh 73 | Mdm2-MdmX conf 59 | FLuc counter 54
O=C(Cn1ncc2c(=O)oc3ccccc3c21)NCc1cccnc1	none
O=C(Nc1ccc(N2CCOCC2)c(Cl)c1)c1c(F)c(F)c(F)c(F)c1F	Mdm2-MdmX inh 56.9 | Mdm2-MdmX conf 45.6 | FLuc counter 45.1
Cc1cccc(CC(=O)Nc2ccon2)c1	none
O=[N+]([O-])c1cc(S(=O)(=O)Nc2cccc(Cl)c2)ccc1N/N=C/c1ccc(N2CCOCC2)cc1	Mdm2-MdmX inh 84 | Mdm2-MdmX conf inactive
COC(=O)C1=C(C)N(CC2CC2)C(=NCc2cccc(Cl)c2)N[C@H]1c1ccccc1	none
Cc1ccc(-c2csc(NC(=S)NC(=O)/C=C/c3ccco3)n2)cc1	Mdm2-MdmX inh 59 | Mdm2-MdmX conf 51 | FLuc counter 59
c1ccc(CN2CCC(CNc3ncnc4ccccc34)C2)cc1 (stereo not given)	none (no result: UPR CHOP act, XBP1 UPR activ, Mdm2-MdmX inh)
Cc1cccc(C(=O)NNC(=O)c2cc3cc4ccccc4nc3s2)c1	Mdm2-MdmX inh 50.5 | Mdm2-MdmX conf inactive
COc1ccc(NC(=O)C2=CC(c3cccs3)=NS(=O)(=O)N2C)cc1	Mdm2-MdmX inh 55.3 | Mdm2-MdmX conf inactive
O=C(Nc1ccccc1Oc1ccccc1)c1cccs1	none
O=C(/C=C/c1ccco1)NC(=S)Nc1ccc(N2CCCC2)cc1	Mdm2-MdmX inh 61 | Mdm2-MdmX conf 62 | FLuc counter 52
CC(=O)Nc1cc2c3c(c1)CCN3C(=O)CC2	none
